Drawing on ChEMBL document CHEMBL4138193, “Novel indole and triazole based hybrid molecules exhibit potent anti-adipogenic and antidyslipidemic activity by activating Wnt3a/β-catenin pathway” (Eur J Med Chem, 2018), this text covers Activity and inhibition for one molecule.

Assay [1] relates to 3T3-L1. The experiment in a line: Anti-adipogenic activity in mouse 3T3L1 pre-adipocytes in differentiation media assessed as reduction in lipid accumulation at 20 uM after 20 mins in presence of beta-catenin/TCF complex inhibitor FH353 by Oil Red O staining based microscopic method. The assay is classed as functional, cell-based. In short, it runs like this:
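3T3-L1 adipocytes given 20 µM compound with or without 10 µM FH353 in differentiation media, then Oil red O stained. Imaged at 20x and 40x, representative of three independent experiments.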

The subject of assay [2] is Syrian golden hamster. The experiment in a line: Induction of reverse cholestrol transport in high fat diet-induced dyslipidemia Syrian Golden hamster model assessed as reduction in liver weight at 100 mg/kg, po administered for 1 week. Type of assay: functional, organism-based. The conditions noted are these: Mesocricetus auratus. In short, it runs like this:
(§1)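 Male Syrian Golden hamsters on 45% kCal HFD, dosed 100 mg/kg p.o. in 0.5% NaCMC for one week, 4 per group. Food intake and body weight recorded daily. At the end, animals were saline-perfused and liver and eWAT were excised and weighed. Paraffin sections stained with H&E and imaged at 20x.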

Assay [3] has as its system 3T3-L1. The assay can be described thus: Anti-adipogenic activity in mouse 3T3L1 cells assessed as reduction in lipid accumulation at early differentiation stage at 20 uM measured up to 3 days by Oil Red O staining based leica microscopy. Type of assay: functional, cell-based. In short, it runs like this: (§2)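 3T3-L1 or C3H10T1/2 cells given 20 µM compound in differentiation media for varied time periods, then stained with Oil red O. Imaged by microscopy at 10x, representative of three independent experiments.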

For assay [4], the species on record is Mus musculus. The assay can be described thus: Activation of Wnt3a/beta-catenin in mouse 3T3L1 cells assessed as down-regulation of CDK6 expression at 20 uM after 16 to 24 hrs in presence of FH353 by Western blot analysis. Type of assay: cell-based. The method in brief:
(§3)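 Confluent 3T3-L1 cells given differentiation media (IBMX/insulin/dexamethasone) with 20 µM compound, with or without the β-catenin/TCF inhibitor FH353 (10 µM). Proteins isolated at 16 and 24 h and Western blotted after SDS-PAGE and nitrocellulose transfer. Blocking in 5% milk/TBS-T, primary antibody overnight at 4 °C, chemiluminescent detection, β-actin control, three independent experiments.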
Background: Immunoblotting shows a protein as a band on a membrane.

The species entered for assay [5] is Mus musculus. The assay can be described thus: Activation of Wnt3a/beta-catenin in mouse 3T3L1 cells assessed as increase in BMP2 mRNA expression at 20 uM by qRT-PCR analysis. Type of assay: cell-based. In short, it runs like this: (§4)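 3T3-L1 cells differentiated with IBMX/dexamethasone/insulin media with or without 20 µM compound over the differentiation period. RNA extracted with TRIZOL, 500 ng reverse-transcribed to cDNA, then quantitative real-time PCR. Three independent experiments run in triplicate, mean ± SD, one-way ANOVA with Bonferroni posttest.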
(Real-time PCR tracks product formation cycle by cycle.)

The subject of assay [6] is 3T3-L1. The assay can be described thus: Anti-adipogenic activity in mouse differentiated 3T3L1 cells assessed as inhibition of adipogenesis at 20 uM after 20 mins by Oil Red O staining based assay. The assay is classed as functional. The method in brief: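 3T3-L1 preadipocytes given 20 µM compound with differentiation media. Oil red O stain (20 min) extracted, absorbance at 492 nm measured against MDI+ control, n=3, mean ± SD, Student t test.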

The next assay deals with C3H 10T1/2. The experiment in a line: Anti-adipogenic activity in mouse C3H10T1/2 cells assessed as reduction in lipid accumulation at early differentiation stage at 20 uM measured up to 3 days by Oil Red O staining based leica microscopy. The assay is classed as functional, cell-based. In short, it runs like this:
as §2

The test system of assay [7] is 3T3-L1. The assay can be described thus: Anti-adipogenic activity in mouse 3T3L1 cells assessed as reduction in lipid accumulation at early differentiation stage at 20 uM measured up to 3 days by Oil Red O absorbance method. Type of assay: functional, cell-based. In short, it runs like this:
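3T3-L1 or C3H10T1/2 cells given 20 µM compound with differentiation media for different time periods. Oil red O stain extracted from accumulated lipid with isopropanol and absorbance read at 492 nm. n=3, mean ± SD, Student t test against MDI+ group.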

The species entered for assay [8] is Mus musculus. The experiment in a line: Activation of Wnt3a/beta-catenin in mouse 3T3L1 cells assessed as down-regulation of CDK4 expression at 20 uM after 16 to 24 hrs by Western blot analysis. The assay is classed as cell-based. The method in brief:
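3T3-L1 cells given MDI differentiation media (0.5 mM IBMX, 5 µg/ml insulin, 250 nM dexamethasone) with or without 20 µM compound. Proteins isolated at 16 and 24 h and probed by Western blot for CDK2, CDK4, CDK6, cyclin D1 and D3. Densitometry normalized to actin, n=3, mean ± SD, Student t test.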

Assay [9] deals with Syrian golden hamster. The experiment in a line: Induction of reverse cholestrol transport in high fat diet-induced dyslipidemia Syrian Golden hamster model assessed as increase in HNF1alpha mRNA expression in liver at 100 mg/kg, po administered for 1 week by qRT-PCR analysis. Type of assay: functional, organism-based. The conditions noted are these: Mesocricetus auratus.
The species named for assay [10] is Mus musculus. The experiment in a line: Activation of Wnt3a/beta-catenin in mouse 3T3L1 cells assessed as down-regulation of CDK2 expression at 20 uM after 16 to 24 hrs in presence of FH353 by Western blot analysis. Type of assay: cell-based. In short, it runs like this:
as §3

For assay [11], the system named is Syrian golden hamster. The assay can be described thus: Induction of reverse cholestrol transport in high fat diet-induced dyslipidemia Syrian Golden hamster model assessed as increase in ABCG5 mRNA expression in eWAT at 100 mg/kg, po administered for 1 week by qRT-PCR analysis. Type of assay: functional, organism-based. Particulars: Mesocricetus auratus.
The species named for assay [12] is Mus musculus. The experiment in a line: Activation of Wnt3a/beta-catenin in mouse 3T3L1 cells assessed as down-regulation of C/EBPalpha mRNA expression at 20 uM by qRT-PCR analysis. Type of assay: cell-based. In short, it runs like this:
as §4

Assay [13] relates to 3T3-L1. The assay can be described thus: Anti-adipogenic activity in mouse 3T3L1 cells assessed as reduction in lipid accumulation at 20 uM measured up to 7 days by Oil Red O staining based leica microscopy. The assay is classed as functional, cell-based. In short, it runs like this: as §2
Assay [14] concerns Syrian golden hamster. The experiment in a line: Induction of reverse cholestrol transport in high fat diet-induced dyslipidemia Syrian Golden hamster model assessed as reduction in hepatic lipid vacuoles hypertrophy at 100 mg/kg, po administered for 1 week by H and E staining based assay. Type of assay: functional, organism-based. Particulars: Mesocricetus auratus.
For assay [15], the system named is Syrian golden hamster. The assay can be described thus: Induction of reverse cholestrol transport in high fat diet-induced dyslipidemia Syrian Golden hamster model assessed as reduction in weight gain at 100 mg/kg, po administered for 1 week. The assay is classed as functional, organism-based. The conditions noted are these: Mesocricetus auratus. In short, it runs like this: as §1

The species entered for assay [16] is Mus musculus. The experiment in a line: Activation of Wnt3a/beta-catenin in mouse 3T3L1 cells assessed as down-regulation of AP2 mRNA expression at 20 uM by qRT-PCR analysis. The assay is classed as cell-based. The method in brief: as §4
The test system of assay [17] is 3T3-L1. The assay can be described thus: Upregulation of wnt3a mRNA expression in mouse 3T3L1 cells at 20 uM by qRT-PCR analysis. Type of assay: functional, cell-based. In short, it runs like this:
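3T3-L1 cells induced with MDI differentiation medium with or without 20 µM. RNA isolated with TRIzol and 500 ng reverse-transcribed to cDNA for real-time PCR. n=3 with triplicates, mean ± SD; one-way ANOVA with Bonferroni post-test.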

Assay [18] relates to Syrian golden hamster. The experiment in a line: Anti-dyslipidemic activity in high fat diet-induced dyslipidemia Syrian Golden hamster model assessed as reduction in serum triglycerides levels at 100 mg/kg, po administered for 1 week followed by overnight fasting post last dose by clinical bio-analyzer analysis. Type of assay: functional, organism-based. The conditions noted are these: Mesocricetus auratus. In short, it runs like this:
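Male Syrian Golden hamsters (8-10 weeks, 100-120 g), 4 per group, given 45% kCal high fat diet for 4 days, then HFD plus oral dosing in 0.5% w/v NaCMC for one week. After an overnight fast, blood was taken from the retro-orbital plexus under anesthesia and serum was analysed on a clinical bio-analyzer. Mean ± SEM; one-way ANOVA with Bonferroni post-test.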

The species named for assay [19] is Mus musculus. The experiment in a line: Activation of Wnt3a/beta-catenin in mouse 3T3L1 cells assessed as induction of TCF1 expression at 20 uM after 16 to 24 hrs in presence of beta-catenin/TCF complex inhibitor FH353 by Western blot analysis. Type of assay: cell-based. In short, it runs like this: as §3

Calls of active or inactive are those of the source. The calls are words filed in the database; no cut-off is given here.

As a reminder, the inhibition is how much of the control response was suppressed. With `Cc1ccc(S(=O)(=O)N(Cc2cn(Cc3cccc(F)c3F)nn2)Cc2cn(S(=O)(=O)c3ccc(C)cc3)c3ccccc23)cc1`, the result in the assay on 3T3-L1 [1], in the assay filed under Mus musculus [4], in the assay filed under Mus musculus [10] and in the assay listed under Mus musculus [19] was inactive. The result in the assay on Syrian golden hamster [2], in the assay on 3T3-L1 [3], in the assay filed under Mus musculus [5], in the assay with C3H 10T1/2, with 3T3-L1 [7] and in the assay filed under Mus musculus [8] was Active. In addition, the outcome in the assay with Syrian golden hamster [9], in the assay on Syrian golden hamster [11], in the assay listed under Mus musculus [12], in the assay on 3T3-L1 [13], with Syrian golden hamster [14] and in the assay with Syrian golden hamster [15] was Active. Further, the result in the assay filed under Mus musculus [16], in the assay on 3T3-L1 [17] and with Syrian golden hamster [18] was Active. In addition, in the assay on 3T3-L1 [6], the inhibition at 20 µM stood at 71.5%.
